# Assay: Toxicity liver stage against HepG2, at 10uM
# Type: cell-based
# Set-up: test concentration 10 uM, cell line HepG2-A16-CD81EGFP
# Details: human, HepG2-A16-CD81EGFP cells; read-out: INHIBITION
# Summary of the method: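 Uninfected HepG2-A16-CD81EGFP cells, 3 × 10^3 per well, 1536-well, plated on prespotted compound at 10 μM final, parasite-free screening media added to match infected plates; puromycin 10 μM positive, DMSO 0.5% negative; run in parallel with 48 h PbLuc assay at 37 °C, 5% CO2; viability by CellTiter-Glo luminescence, normalized to controls.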
smiles,measurement,value
CCNC(=O)N1CCC(c2ccccc2)C1 (stereo not given),cytotoxicity at 10 µM,-3.57%
NC(=O)CN1C(=O)CO[C@H]2CN(Cc3ccc(Cl)cc3)C[C@H]21,cytotoxicity at 10 µM,13%
COc1cccc(CN2CC[C@H](c3nnc(C)o3)C2)c1,cytotoxicity at 10 µM,-0.902%
CN1C(=O)CO[C@H](c2ccc(NC(=O)Cc3cccs3)cc2)[C@H]1CO,cytotoxicity at 10 µM,0.931%
CC1CCN(C(=O)c2cnc3cc(C(=O)N(C)C)n(C)c3c2)CC1,cytotoxicity at 10 µM,6.14%
CCCC(O)CN1CCC(=O)N(Cc2ccccc2)Cc2ccccc21 (stereo not given),cytotoxicity at 10 µM,5.24%
CSCC[C@H](NC(=O)Cn1ccc2ccc(Cl)cc21)C(=O)O,cytotoxicity at 10 µM,6.59%
COc1ccc2nnc(CCCC(=O)NCCc3ccccc3)n2n1,cytotoxicity at 10 µM,-5.11%
Cc1c(Cl)cccc1S(=O)(=O)NCC(O)c1cccn1C (stereo not given),cytotoxicity at 10 µM,-5.15%
Cc1cc(F)ccc1C(=O)N1C[C@@H]2COC[C@]2(COCC2CC2)C1,cytotoxicity at 10 µM,-146%
O=C(NC1CCc2c(ccc(=O)n2CC2CC2)C1)c1ccsc1 (stereo not given),cytotoxicity at 10 µM,-4.48%
COc1cc(N2CC[C@@H](OC)[C@@H]2Cc2ccccc2)ncn1,cytotoxicity at 10 µM,-138%
O=C(Cc1ccccn1)N1CCC2(CCCN(CC3CCOCC3)C2)C1 (stereo not given),cytotoxicity at 10 µM,-122%
COc1nn(C)c2c1CCCN(S(=O)(=O)c1cccc(F)c1)C2,cytotoxicity at 10 µM,-129%
O=C(c1cscn1)N1CC[C@@H]2[C@@H]1CCN2c1ccccn1,cytotoxicity at 10 µM,5.95%
CN(C)C(=O)N1CCC2(CC1)COCCN(c1ncccn1)C2,cytotoxicity at 10 µM,8.42%
Cc1ccc(C(=O)N2CCc3ncnc(C)c3CC2)o1,cytotoxicity at 10 µM,7.89%
c1coc(CN2CC[C@@H]3O[C@@H](COCC4CCOCC4)CC[C@@H]32)c1,cytotoxicity at 10 µM,-142%
COCC1COCCC12CCN(C(=O)CCc1ccccc1C)CC2 (stereo not given),cytotoxicity at 10 µM,-1.52%
Cc1cc(F)ccc1NC(=O)Cn1cc(C(=O)O)ccc1=O,cytotoxicity at 10 µM,-0.555%
COCC(=O)N1CCCC(Cc2cnc(-c3c(C)n[nH]c3C)cn2)C1 (stereo not given),cytotoxicity at 10 µM,-4.51%
Cc1nc2ccccn2c1CC(=O)N[C@@H]1CCC[C@@H](N2CCCC2)[C@@H]1O,cytotoxicity at 10 µM,-5.13%
CCN(Cc1ccccc1)C(=O)c1cc(C2CCCN2C)ccn1 (stereo not given),cytotoxicity at 10 µM,-14.2%
Cc1ccccc1C(=O)N1CCC(n2nnc3cc(F)ccc32)CC1,cytotoxicity at 10 µM,3.94%
NS(=O)(=O)CCNC(=O)CCc1cc(Br)cs1,cytotoxicity at 10 µM,-3.39%
CCOC(=O)N1CCC(C(=O)Nc2nnc(C(F)(F)F)[nH]2)CC1,cytotoxicity at 10 µM,-6.01%
CC(CN1CCOCC1)NC(=O)Nc1cccnc1-n1cccn1 (stereo not given),cytotoxicity at 10 µM,-1.7%
CS(=O)(=O)NC1CCN(C(=O)NCC2CCCO2)CC1 (stereo not given),cytotoxicity at 10 µM,-1.9%
NC(=O)COCCNC(=O)Nc1sc2ccccc2c1Cl,cytotoxicity at 10 µM,8.81%
CN(CCSc1nncn1CC(F)(F)F)c1ccccc1,cytotoxicity at 10 µM,-1.86%
CC(C)CC(NC(=O)CN(C)C(=O)c1ccco1)c1cccs1 (stereo not given),cytotoxicity at 10 µM,-1.24%
CCN(Cc1ccccn1)C1CCN(c2ccccc2)C1=O (stereo not given),cytotoxicity at 10 µM,4.34%
Cc1cccc(N2CCN(C(=O)CNCCn3cc(C)cn3)CC2)c1,cytotoxicity at 10 µM,-2.83%
CN(C)c1cccc(C(=O)Nc2cnn(Cc3ccccn3)c2)c1,cytotoxicity at 10 µM,4.81%
CCCc1noc(C(C)N(CC)Cc2ccco2)n1 (stereo not given),cytotoxicity at 10 µM,7.3%
Cc1nc(CSCCC(=O)NCCNC(=O)OC(C)(C)C)cs1,cytotoxicity at 10 µM,-2.3%
CN(C1CCCCC1)S(=O)(=O)NC1CCN(c2ncccn2)CC1,cytotoxicity at 10 µM,6.99%
CC(C)Nc1cccc(C(=O)NCC(O)c2ccc(F)cc2F)c1 (stereo not given),cytotoxicity at 10 µM,14.8%
CCOCCC1(CNC(=O)c2ccc(C)nc2)CCCC1,cytotoxicity at 10 µM,7.25%
CN(C)c1ncccc1C(=O)N1CCN(C2=NCC(C)(C)S2)CC1,cytotoxicity at 10 µM,5.03%
Cc1cccn2c(=O)cc(CN3CCCC3Cn3cncn3)nc12 (stereo not given),cytotoxicity at 10 µM,0.714%
C[S+]([O-])c1nncn1CC(=O)c1ccc(OC(F)F)cc1 (stereo not given),cytotoxicity at 10 µM,-8.56%
Cc1cnn(CC2CN(CCS(C)(=O)=O)CCO2)c1 (stereo not given),cytotoxicity at 10 µM,-2.25%
Cc1cc(CNC(=O)[C@H]2CCCCN2C(=O)OC(C)(C)C)on1,cytotoxicity at 10 µM,-0.82%
Cc1cc(C)c(C(=O)Nc2cccc(CN3CCC(CO)CC3)c2)o1,cytotoxicity at 10 µM,-140%
CCNC(=O)CN1CCN(c2ccnc3c(F)ccc(F)c23)CC1,cytotoxicity at 10 µM,11.7%
NC(=O)c1cnc(NC2CCN(c3ccccc3)CC2)c(Cl)c1,cytotoxicity at 10 µM,6.07%
Cc1c(NCC(C)(C)C)cccc1C(=O)NCc1ncnn1C,cytotoxicity at 10 µM,-3.53%
OCCN1CCC(CNCc2ccc(Br)cc2)CC1,cytotoxicity at 10 µM,-8.29%
CCN(CC)C(=O)CN(C)C(=O)c1cc(-c2cccc(Cl)c2)no1,cytotoxicity at 10 µM,4.28%
O=C(NCCNc1cncc(Br)c1)c1ccc(O)cc1,cytotoxicity at 10 µM,3.73%
O=C(Nc1ccc(F)cc1)C1CCc2ccccc2N1 (stereo not given),cytotoxicity at 10 µM,2.4%
COCCCNC(=O)Nc1cccc(Cl)c1-n1cccn1,cytotoxicity at 10 µM,1.13%
NC(=O)CN1CCC(NC(=O)N2CCCC2c2ccsc2)CC1 (stereo not given),cytotoxicity at 10 µM,1.91%
CCN(C(C)=O)c1nc(CN2CCN(c3nccs3)CC2)cs1,cytotoxicity at 10 µM,-6.01%
CC(=O)NCCNC(=O)NCCc1c(C)cc(C)cc1C,cytotoxicity at 10 µM,6.02%
COc1cncc(N2CCN(Cc3ccncc3Cl)CC2)n1,cytotoxicity at 10 µM,1.66%
CCS(=O)(=O)NCCCNc1ncnc2cc(F)c(F)cc12,cytotoxicity at 10 µM,9.29%
COc1ccccc1C(C)(C)NC(=O)NC1CCC(O)CC1 (stereo not given),cytotoxicity at 10 µM,-3.6%
CCOc1ccc(CN(C)C(=O)COc2ccc(C)nc2)cc1,cytotoxicity at 10 µM,22.7%
CN1CCN(S(=O)(=O)c2cncc(F)c2)c2ccccc2C1,cytotoxicity at 10 µM,-3.69%
CN(CC(N)=O)C(=O)c1cn(-c2ccc(Br)cc2)cn1,cytotoxicity at 10 µM,6.85%
COc1cc(CN(C)C(=O)NCCC2CCCO2)ccc1SC (stereo not given),cytotoxicity at 10 µM,-13.8%
CCc1nsc(NC2CCCn3nc(CC)nc32)n1 (stereo not given),cytotoxicity at 10 µM,16.2%
OC(CN1CCN(c2ncccn2)CC1)c1cccc(F)c1 (stereo not given),cytotoxicity at 10 µM,2.4%
COc1ccc(NC(=O)C(c2cccc(F)c2)N2CCOCC2)cc1 (stereo not given),cytotoxicity at 10 µM,2.42%
CC(C)[C@H](CO)Nc1nccc(-c2c[nH]nc2-c2ccncc2)n1,cytotoxicity at 10 µM,-4.66%
Cc1nn(C)c(C)c1CN(Cc1cccn1-c1ncccn1)C(C)C,cytotoxicity at 10 µM,-0.316%
OCC1CCCCN1Cc1nc(Cc2cccc(F)c2)no1 (stereo not given),cytotoxicity at 10 µM,-137%
Cc1cc(C[C@@H]2COC[C@@H]2NC(=O)CN2CCCCCC2)on1,cytotoxicity at 10 µM,1.29%
Cc1cc(C)c(C(=O)N[C@H](C(N)=O)c2ccccc2)c(=O)[nH]1,cytotoxicity at 10 µM,-2.06%
CCc1ccc(CN(C)Cc2cnc(S(=O)(=O)CC)n2CCOC)cc1,cytotoxicity at 10 µM,-2.19%
CC(=O)N1CCc2c(nc(-c3cccnc3)nc2N(C)CC(O)CO)C1 (stereo not given),cytotoxicity at 10 µM,-2.03%
Cc1nc(-c2nnc(SCC(=O)O)n2C(C)c2ccccc2)co1 (stereo not given),cytotoxicity at 10 µM,-6.3%
CCC(NC(=O)c1cnc(-c2cccnc2)nc1)c1ccnn1C (stereo not given),cytotoxicity at 10 µM,-2.11%
Cc1cc(CN2CCC(CNC(=O)c3ccc4[nH]cnc4c3)C2)[nH]n1 (stereo not given),cytotoxicity at 10 µM,-145%
C[C@@H]1CN(C(=O)C2CCS(=O)(=O)CC2)C[C@@]1(O)C1CC1,cytotoxicity at 10 µM,3.99%
CCC[C@H]1CN(CCS(C)(=O)=O)C[C@@H]1NC(=O)c1ccccc1F,cytotoxicity at 10 µM,-5.88%
COc1ccccc1OCc1cc(C(=O)N2CCCCCC2CO)n[nH]1 (stereo not given),cytotoxicity at 10 µM,-2.48%
O=C(NCCc1cnccn1)c1cccc(S(=O)(=O)NC2CCOC2)c1 (stereo not given),cytotoxicity at 10 µM,6.3%
CCC(OC)C(=O)N1CCc2nc(NC)nc(C(=O)N3CCCC3)c2C1 (stereo not given),cytotoxicity at 10 µM,-18.3%
CN1CCC(c2nnc(CN3CCC(O)CC3)n2C)CC1,cytotoxicity at 10 µM,-8.94%
Cc1nn(C)c(Cl)c1C1CCCN1Cc1nnc(C2CC2)o1 (stereo not given),cytotoxicity at 10 µM,-6.18%
Cc1ccccc1SCC(=O)NS(=O)(=O)c1ccc2c(c1)OCCO2,cytotoxicity at 10 µM,-1.22%
Cc1cc(NC(=O)CN2CCC(N(C)Cc3ncc(C)o3)C2)n(C)n1 (stereo not given),cytotoxicity at 10 µM,-6.49%
Cn1ccc(C(=O)NCc2ccc(N3CCOCC3)nc2)cc1=O,cytotoxicity at 10 µM,-14.3%
Cc1ncccc1CNCC1CCN(CC(C)O)CC1 (stereo not given),cytotoxicity at 10 µM,-5.59%
COCCN(C)C(C)c1cccc(S(N)(=O)=O)c1 (stereo not given),cytotoxicity at 10 µM,-28%
Cc1nc(C2CCCN(C(=O)c3ccc(S(C)(=O)=O)cc3)C2)no1 (stereo not given),cytotoxicity at 10 µM,-11.3%
Cc1cnn(CC2CCCN2C(=O)c2cc(O)nc3ccccc23)c1 (stereo not given),cytotoxicity at 10 µM,-6.5%
COCCN1CC(C(=O)NCc2cccnc2-n2cccn2)CC1=O (stereo not given),cytotoxicity at 10 µM,3.74%
CC(C)c1nnc2n1CCN(C(=O)COc1ccc(C(N)=O)cc1)C2,cytotoxicity at 10 µM,0.0102%
CCC(O)CN1CCN(C(=O)c2cccc3[nH]ncc23)CC1 (stereo not given),cytotoxicity at 10 µM,-11.2%
CN(Cc1ccccc1F)C(=O)CS(=O)(=O)Cc1ccc(Cl)c(Cl)c1,cytotoxicity at 10 µM,3.2%
Cc1cc(C(=O)N[C@H](C)c2onc(-c3cccnc3)c2C(=O)O)c(C)o1,cytotoxicity at 10 µM,1.47%
COCC(=O)N1CCC2(CCc3ccc(F)cc32)CC1,cytotoxicity at 10 µM,-148%
Cc1ccc(CN2Cc3ccnn3CC(C(=O)NCC3CC3)C2)o1 (stereo not given),cytotoxicity at 10 µM,-15.9%
Cc1nc(CN2C(=O)CCC23CCN(Cc2ccoc2)CC3)cs1,cytotoxicity at 10 µM,-0.902%
CCn1cncc1CN1CCN(CC2(c3ccc(C)cc3)CC2)CC1,cytotoxicity at 10 µM,-10.7%
O=C(NCc1cccs1)c1nc2c(o1)CN(CC1CC1)C2,cytotoxicity at 10 µM,-2.83%
Cc1cc(CN2C[C@@H](N3CCN(C)CC3)[C@H]3OCCC[C@H]32)oc1C,cytotoxicity at 10 µM,-132%
Cc1ncsc1CN1C[C@@H](OCc2ccccn2)[C@H]2OCCC[C@H]21,cytotoxicity at 10 µM,-141%
COCCO[C@H]1CCN(Cc2cccnc2)[C@H]1Cc1cccnc1,cytotoxicity at 10 µM,0.0623%
CC(C)(C)NC(=O)CN1CCNCC1,cytotoxicity at 10 µM,-143%
CN1CCN(C2COC3(CCN(CC4CC4)CC3)C2)CC1 (stereo not given),cytotoxicity at 10 µM,-6.81%
O=C1CCCN1Cc1nnc2n1CCN(Cc1ccccn1)CC2,cytotoxicity at 10 µM,-9.87%
Cn1cc(CN2CCC(F)(F)C3(CCN(c4cnccn4)C3)C2)cn1 (stereo not given),cytotoxicity at 10 µM,-9.93%
Cn1cccc1C(=O)NC[C@]12COC[C@H]1CN(Cc1nccs1)C2,cytotoxicity at 10 µM,-2.74%
COC1COC2(CCN(Cc3cccc(Cl)c3)CC2)C1 (stereo not given),cytotoxicity at 10 µM,-1.31%
Cc1nc(CN2CC3(CCN(c4ncc(F)cn4)C3)CC2=O)cs1 (stereo not given),cytotoxicity at 10 µM,3.25%
